In brackets after ≈: the same amount, converted by molar mass.
Tests used:
[1] = test system: Vesicular stomatitis virus; test: Antiviral activity against Vesicular stomatitis virus infected in human HeLa cells assessed as reduction in virus-induced cytopathic effect incubated for 3 to 6 days by light microscopic analysis; assay type: functional, organism-based
Summary of the method: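 CPE reduction assay: virus and serial compound dilutions added together to subconfluent HeLa (vesicular stomatitis, Coxsackie B4, respiratory syncytial) or Vero (Coxsackie B4, Sindbis, Punta Toro) cultures. Incubated 3–6 days at 37 °C. Mean ± SEM of three independent tests.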

Coxsackievirus B4 [2] = test: Antiviral activity against Human coxsackievirus B4 infected in human HeLa cells assessed as reduction in virus-induced cytopathic effect incubated for 3 to 6 days by light microscopic analysis; assay type: functional, organism-based; conditions: Enterovirus B
Summary of the method: (§1)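 CPE reduction assay: virus and serial compound dilutions added together to subconfluent HeLa (vesicular stomatitis, Coxsackie B4, respiratory syncytial) or Vero (Coxsackie B4, Sindbis, Punta Toro) cultures. Incubated 3–6 days at 37 °C. […] Mean ± SEM of three independent tests.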

[3] = test system: Respiratory syncytial virus; test: Antiviral activity against Respiratory syncytial virus infected in human HeLa cells assessed as reduction in virus-induced cytopathic effect incubated for 3 to 6 days by light microscopic analysis; assay type: functional, organism-based; summary of the method: as §1
[4] = Cytotoxicity against human HeLa cells assessed as changes in cell morphology incubated for 3 to 6 days by light microscopic analysis; assay type: cell-based; conditions: time 3-6 day
Summary of the method: (§2)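 Uninfected subconfluent cells (Vero or HeLa, as named) exposed to serial compound dilutions in parallel with the CPE assays, 37 °C, 3–6 days. Cell morphology examined by light microscopy; MCC = minimal concentration causing microscopically detectable changes in morphology.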

[5] = Selectivity index, ratio of MCC for human HeLa cells to EC50 for Human coxsackievirus B4 infected in human HeLa cells; assay type: toxicity, cell-based
Summary of the method: (§3)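 HeLa cells infected concurrently with addition of serial compound dilutions, 3–6 days at 37 °C. CPE inhibition scored microscopically for EC50; MCC from minimal alteration of cell morphology by microscopy; index = MCC divided by EC50.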

Human respirovirus 3 = test: Antiviral activity against Human parainfluenza virus 3 infected in African green monkey Vero cells assessed as reduction in virus-induced cytopathic effect incubated for 3 to 6 days by light microscopic analysis; assay type: functional, organism-based; conditions: Human respirovirus 3, Vero
[6] = test system: Mammalian orthoreovirus 1; test: Antiviral activity against Mammalian orthoreovirus 1 infected in African green monkey Vero cells assessed as reduction in virus-induced cytopathic effect incubated for 3 to 6 days by light microscopic analysis; assay type: functional, organism-based; conditions: Mammalian orthoreovirus 1, Vero
Sindbis virus = test: Antiviral activity against Sindbis virus infected in African green monkey Vero cells assessed as reduction in virus-induced cytopathic effect incubated for 3 to 6 days by light microscopic analysis; assay type: functional, organism-based; summary of the method: as §1
Coxsackievirus B4 [7] = test: Antiviral activity against Human coxsackievirus B4 infected in African green monkey Vero cells assessed as reduction in virus-induced cytopathic effect incubated for 3 to 6 days by light microscopic analysis; assay type: functional, organism-based; conditions: Enterovirus B; summary of the method: as §1
Punta Toro virus = test: Antiviral activity against Punta Toro virus infected in African green monkey Vero cells assessed as reduction in virus-induced cytopathic effect incubated for 3 to 6 days by light microscopic analysis; assay type: functional, organism-based; summary of the method: as §1
[8] = Cytotoxicity against African green monkey Vero cells assessed as changes in cell morphology incubated for 3 to 6 days by light microscopy; assay type: cell-based; conditions: chlorocebus sabaeus, time 3-6 day; summary of the method: as §2
[9] = Selectivity index, ratio of MCC for African green monkey Vero cells to EC50 for Human coxsackievirus B4 infected in African green monkey Vero cells; assay type: toxicity
Human alphaherpesvirus 1 = test: Antiviral activity against Herpes simplex virus 1 infected in human HEL cells assessed as reduction in virus-induced cytopathic effect incubated for 3 to 6 days by light microscopic analysis; assay type: functional, cell-based; conditions: Human alphaherpesvirus 1, HEL
Human alphaherpesvirus 2 = test: Antiviral activity against Herpes simplex virus 2 infected in human HEL cells assessed as reduction in virus-induced cytopathic effect incubated for 3 to 6 days by light microscopic analysis; assay type: functional, cell-based; conditions: Human alphaherpesvirus 2, HEL
Vaccinia virus = test: Antiviral activity against Vaccinia virus infected in human HEL cells assessed as reduction in virus-induced cytopathic effect incubated for 3 to 6 days by light microscopic analysis; assay type: functional, organism-based; conditions: Orthopoxvirus vaccinia
[10] = test system: Human immunodeficiency virus 1; test: Antiviral activity against Human immunodeficiency virus 1 infected in human MT4 cells assessed as reduction in virus-induced cytopathic effect incubated for 3 to 6 days by light microscopic analysis; assay type: functional, organism-based; conditions: Human immunodeficiency virus 1, MT4
[11] = test system: Human immunodeficiency virus 2; test: Antiviral activity against Human immunodeficiency virus 2 infected in human MT4 cells assessed as reduction in virus-induced cytopathic effect incubated for 3 to 6 days by light microscopic analysis; assay type: functional, organism-based; conditions: Human immunodeficiency virus 2, MT4
Influenza A virus = test: Antiviral activity against influenza A virus infected in dog MDCK cells assessed as reduction in virus-induced cytopathic effect incubated for 3 to 6 days by light microscopic analysis; assay type: functional, organism-based; conditions: Influenza A virus, MDCK
Summary of the method: (§4)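 MDCK cells, subconfluent, received influenza A or B virus together with serial compound dilutions. Incubated 3–6 days at 35 °C.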

Influenza B virus = test: Antiviral activity against influenza B virus infected in dog MDCK cells assessed as reduction in virus-induced cytopathic effect incubated for 3 to 6 days by light microscopic analysis; assay type: functional, organism-based; summary of the method: as §4
Feline coronavirus = test: Antiviral activity against Feline coronavirus infected in cat CRFK cells assessed as reduction in virus-induced cytopathic effect incubated for 3 to 6 days by light microscopic analysis; assay type: functional, organism-based; conditions: Alphacoronavirus 1, CRFK
Felid alphaherpesvirus 1 = test: Antiviral activity against Feline herpesvirus infected in cat CRFK cells assessed as reduction in virus-induced cytopathic effect incubated for 3 to 6 days by light microscopic analysis; assay type: functional, organism-based; conditions: Felid alphaherpesvirus 1, CRFK
[12] = Cytotoxicity against human HEL cells assessed as changes in cell morphology incubated for 3 to 6 days by light microscopy; assay type: cell-based; conditions: time 3-6 day
Summary of the method: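 Human embryonic lung fibroblasts incubated with serial compound dilutions alongside the antiviral assays, 37 °C, 3–6 days. Morphology inspected by light microscopy; minimal cytotoxic concentration taken as lowest concentration giving minimal morphological change.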

[13] = Cytotoxicity against dog MDCK cells assessed as changes in cell morphology incubated for 3 to 6 days by light microscopy; assay type: cell-based, Canis lupus familiaris; conditions: time 3-6 day
[14] = Cytotoxicity against cat CRFK cells assessed as reduction in cell viability incubated for 3 to 6 days by MTS assay; assay type: cell-based, Felis catus; conditions: crfk, time 3-6 day
Summary of the method: (§5)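 CRFK or MT4 cells were exposed to serial compound dilutions alongside the antiviral assays for 3–6 days at 37 °C.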

MT4 = test: Cytotoxicity against human MT4 cells assessed as reduction in cell viability incubated for 3 to 6 days by MTS assay; assay type: cell-based; conditions: time 3-6 day; summary of the method: as §5
[15] = Selectivity index, ratio of MCC for human HeLa cells to EC50 for Respiratory syncytial virus infected in human HeLa cells; assay type: toxicity, cell-based; summary of the method: as §3
[16] = Selectivity index, ratio of MCC for African green monkey Vero cells to EC50 for Sindbis virus infected in African green monkey Vero cells; assay type: toxicity

CNC(=S)NNC(=O)c1[nH]c2ccc(F)cc2c1-c1ccccc1
EC50 [1]: > 100 mg/L | EC50 (Coxsackievirus B4 [2]): 2.1 mg/L (≈ 6.13 µM) | EC50 [3]: > 100 mg/L | MCC [4]: 20 µg/mL | selectivity ratio [5]: 9 | EC50 (Human respirovirus 3): > 100 mg/L | EC50 [6]: > 100 mg/L | EC50 (Sindbis virus): > 100 mg/L | EC50 (Coxsackievirus B4 [7]): 1.7 mg/L (≈ 4.96 µM) | EC50 (Punta Toro virus): > 100 mg/L | MCC [8]: 20 µg/mL | selectivity ratio [9]: 12 | EC50 (Human alphaherpesvirus 1): > 100 mg/L | EC50 (Human alphaherpesvirus 2): > 100 mg/L | EC50 (Vaccinia virus): > 100 mg/L | EC50 [10]: > 100 mg/L | EC50 [11]: > 100 mg/L | EC50 (Influenza A virus): > 100 mg/L | EC50 (Influenza B virus): > 100 mg/L | EC50 (Feline coronavirus): > 100 mg/L | EC50 (Felid alphaherpesvirus 1): > 100 mg/L | MCC [12]: 20 µg/mL | MCC [13]: 20 µg/mL | CC50 [14]: 7.5 mg/L (≈ 21.9 µM) | CC50 (MT4): 18 mg/L (≈ 52.6 µM)

CCCNC(=S)NNC(=O)c1[nH]c2ccc(F)cc2c1-c1ccccc1
EC50 [1]: > 100 mg/L | EC50 (Coxsackievirus B4 [2]): 1.1 mg/L (≈ 2.97 µM) | EC50 [3]: ≥ 2.3 mg/L | MCC [4]: 20 µg/mL | selectivity ratio [5]: 18 | selectivity ratio [15]: ≥ 9 | EC50 (Human respirovirus 3): > 100 mg/L | EC50 [6]: > 100 mg/L | EC50 (Sindbis virus): 6.5 mg/L (≈ 17.5 µM) | EC50 (Coxsackievirus B4 [7]): 1.8 mg/L (≈ 4.86 µM) | EC50 (Punta Toro virus): > 100 mg/L | selectivity ratio [16]: 15 | selectivity ratio [9]: 56 | EC50 (Human alphaherpesvirus 1): > 100 mg/L | EC50 (Human alphaherpesvirus 2): > 100 mg/L | EC50 (Vaccinia virus): > 100 mg/L | EC50 [10]: > 100 mg/L | EC50 [11]: > 100 mg/L | EC50 (Influenza A virus): > 100 mg/L | EC50 (Influenza B virus): > 100 mg/L | EC50 (Feline coronavirus): > 100 mg/L | EC50 (Felid alphaherpesvirus 1): > 100 mg/L | MCC [12]: 20 µg/mL | MCC [13]: 0.8 µg/mL | CC50 [14]: 9.7 mg/L (≈ 26.2 µM) | CC50 (MT4): 11 mg/L (≈ 29.7 µM)

C=CCNC(=S)NNC(=O)c1[nH]c2ccc(F)cc2c1-c1ccccc1
EC50 [1]: > 100 mg/L | EC50 (Coxsackievirus B4 [2]): 1.5 mg/L (≈ 4.07 µM) | EC50 [3]: ≥ 4 mg/L | MCC [4]: 20 µg/mL | selectivity ratio [5]: 13 | selectivity ratio [15]: ≥ 5 | EC50 (Human respirovirus 3): > 100 mg/L | EC50 [6]: > 100 mg/L | EC50 (Sindbis virus): ≥ 4 mg/L | EC50 (Coxsackievirus B4 [7]): 2 mg/L (≈ 5.43 µM) | EC50 (Punta Toro virus): > 100 mg/L | MCC [8]: 20 µg/mL | selectivity ratio [16]: ≥ 5 | selectivity ratio [9]: 10 | EC50 (Human alphaherpesvirus 1): > 100 mg/L | EC50 (Human alphaherpesvirus 2): > 100 mg/L | EC50 (Vaccinia virus): > 100 mg/L | EC50 [10]: > 100 mg/L | EC50 [11]: > 100 mg/L | EC50 (Influenza A virus): > 100 mg/L | EC50 (Influenza B virus): > 100 mg/L | EC50 (Feline coronavirus): > 100 mg/L | EC50 (Felid alphaherpesvirus 1): > 100 mg/L | MCC [12]: 20 µg/mL | MCC [13]: 4 µg/mL | CC50 [14]: 8.6 mg/L (≈ 23.3 µM)

CCNC(=S)NNC(=O)c1[nH]c2ccc(F)cc2c1-c1ccccc1
EC50 [1]: > 100 mg/L | EC50 (Coxsackievirus B4 [2]): 0.87 mg/L (≈ 2.44 µM) | EC50 [3]: ≥ 4 mg/L | MCC [4]: 20 µg/mL | selectivity ratio [5]: 23 | selectivity ratio [15]: ≥ 5 | EC50 (Human respirovirus 3): > 100 mg/L | EC50 [6]: > 100 mg/L | EC50 (Coxsackievirus B4 [7]): 0.4 mg/L (≈ 1.12 µM) | EC50 (Punta Toro virus): > 100 mg/L | MCC [8]: 20 µg/mL | selectivity ratio [16]: 6 | selectivity ratio [9]: 50 | EC50 (Human alphaherpesvirus 1): > 100 mg/L | EC50 (Human alphaherpesvirus 2): > 100 mg/L | EC50 (Vaccinia virus): > 100 mg/L | EC50 [10]: > 100 mg/L | EC50 [11]: > 100 mg/L | EC50 (Influenza A virus): > 100 mg/L | EC50 (Influenza B virus): > 100 mg/L | EC50 (Feline coronavirus): > 100 mg/L | EC50 (Felid alphaherpesvirus 1): > 100 mg/L | MCC [12]: 20 µg/mL | MCC [13]: 4 µg/mL | CC50 [14]: 2.9 mg/L (≈ 8.14 µM) | CC50 (MT4): 14 mg/L (≈ 39.3 µM)
